MT stabilize HCS = microtubule stabilizers in HeLa cells, primary screen, imaging, high-content imaging. HeLa tubulin immunostaining HCS, 24 h; share of cells brighter than vehicle mean+2SD. % tubulin-high responders, % at 10 µM. actives 0.83% (n = 200,000);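 active = plate Z-score above 3 for both tubulin-high and condensed-nucleus cell shares, with cell loss under 80%, at 10 µM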;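 also: anti alpha tubulin signal scored within the nucleus-defined area of each cell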
ROMK primary = ROMK potassium channel modulators, primary screen, cell-based, thallium flux, MLSMR library; actives 2% (n = 130,000); ATP-sensitive inward rectifier potassium channel 1 (Homo sapiens), P48048; Tet-inducible ROMK, thallium flux fluorescence; actives lie on both sides; B-score at 10 µM;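 active = signal ratio slope over the read window, or its plate-corrected B-score, at least 3 SD from the plate mean, either direction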;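 also: B-score of the F/F0 ratio slope over 7 to 12 s after thallium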
Target sequence (P48048 whole entry, looked up): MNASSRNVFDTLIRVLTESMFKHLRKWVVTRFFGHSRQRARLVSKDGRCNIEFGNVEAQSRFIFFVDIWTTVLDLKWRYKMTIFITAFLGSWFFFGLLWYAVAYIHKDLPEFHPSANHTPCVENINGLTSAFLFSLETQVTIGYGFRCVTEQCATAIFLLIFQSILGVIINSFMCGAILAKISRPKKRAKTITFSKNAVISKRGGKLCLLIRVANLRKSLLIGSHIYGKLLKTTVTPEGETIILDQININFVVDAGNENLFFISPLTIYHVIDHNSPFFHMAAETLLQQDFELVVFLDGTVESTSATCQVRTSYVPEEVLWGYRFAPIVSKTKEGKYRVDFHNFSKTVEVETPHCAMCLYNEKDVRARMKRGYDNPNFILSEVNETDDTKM
bCat nuc transl = modulators of beta-catenin nuclear translocation, primary screen, imaging, HeLa cells, immunofluorescence, high-content | nuclear translocation activity, % at 5 µM | actives 0.3% (n = 190,000) | AID 1665, 2009;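 active = nuclear translocation activity above 50% at 5 µM, with a well cell count of 50 or more; inconclusive = wells under 50 cells across six images, flagged as toxic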;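 also: per-cell ratio of nuclear to cytoplasmic median beta-catenin stain intensity; plate controls were DMSO negative control for no effect and GSK-3 inhibitor IX positive control for full effect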
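Test system: human HeLa cells, endogenous beta-catenin. Times: 24 h compound exposure, 37°C. Measured by: beta-catenin immunofluorescence imaging with DAPI.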
Cl transport mod = KCC2 cotransporter modulators, thallium flux, primary screen, cell-based, HEK293 KCC2, FluoZin-2 fluorescence, MLSMR; B-score of Tl+ flux slope (higher = more flux/activation; lower = inhibition) at 10 µM; actives 2.2% (n = 190,000); KCC2 cells, thallium flux FluoZin-2 fluorescence; Solute carrier family 12 member 5 (Homo sapiens), Q9H2X9;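 active = thallium flux slope and its plate-corrected score both differing from the plate sample mean at a set confidence after two filtering rounds, in either direction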;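 also: slope of fluorescence scaled to starting intensity during 10 to 20 s after thallium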
Redox H2O2 prof = compounds producing H2O2 with reducing agent – biochemical, NIH compound library profiling, artefact control for MLSCN library redox annotation, primary screen; DTT-dependent redox cycling H2O2, phenol red/HRP absorbance; 100% = 100 µM peroxide control, 0% = buffer; activation, % at 10 µM; actives 0.03% (n = 200,000);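 active = activation of at least 50% relative to the plate's high and low controls in the primary single-dose screen; inactive = activation below 50%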;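 also: compound incubated with DTT at 0.8 mM final as the reducing agent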
KCC2 sec1 = KCC2 modulators in sodium-free buffer, confirmation, cell-based, HEK293 KCC2, thallium flux, secondary assay | actives 15% (n = 3,700) | FluoZin2 fluorescence; active compounds read high | shares compounds with Cl transport mod | normalised thallium flux (F/F0 slope) at 10 µM | AID 1713, 2009;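 active = thallium flux slope above the same plate's solvent-only control mean plus 3 SD; inconclusive = the two replicate wells disagree; inactive = no significant difference from solvent-only control wells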
KCC2 bumet counter = thallium flux persisting under bumetanide in KCC2 cells, confirmation, counter-screen for KCC2 modulator project, cell-based, HEK293 KCC2, FluoZin2, secondary assay 3; HEK293-KCC2 + bumetanide/ouabain; active compounds read high; normalized thallium flux at 10 µM; actives 49% (n = 3,700); shares compounds with Cl transport mod;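 active = thallium entry rate above the same plate's blocked-transporter control wells by more than 3 SD; inconclusive = the two repeat wells disagree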;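 also: raw slope of fluorescence over initial fluorescence between 10 and 20 s after thallium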
KCC2 sec2 = KCC2 modulators without ouabain present, confirmation, cell-based, HEK293 KCC2, thallium flux, FluoZin2, secondary assay 2; shares compounds with Cl transport mod; thallium flux FluoZin2 fluorescence; actives lie on both sides; F/F0 rise rate, 10–20 s post-thallium; normalized thallium flux at 10 µM; actives 23% (n = 3,700);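 active = thallium flux slope more than 3 SD above or below the plate's solvent-only control mean, mostly below; inconclusive = the two repeat wells disagreed; inactive = no significant shift from solvent-only controls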;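 also: raw slope with 0.1% DMSO as baseline and bumetanide as block control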
HEK293 Tl flux = thallium flux modulation in parental HEK cells, confirmation, counter-screen for KCC2 modulator project, cell-based, counterscreen 1 | shares compounds with Cl transport mod | HEK293 parental cells, thallium flux FluoZin2, ouabain; baseline-ratio fluorescence slope, 10–20 s after thallium | thallium flux rate (normalised fluorescence) at 10 µM | actives 46% (n = 3,700) | AID 1716, 2009;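 active = thallium flux rate significantly above the same plate's solvent-only control wells, beyond their mean plus 3 SD; inconclusive = the two replicate wells gave conflicting results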
KCC2 ouabain = KCC2 inhibitors and activators, ouabain retest, confirmation, HEK-KCC2 cells; shares compounds with Cl transport mod; HEK293-KCC2, thallium flux FluoZin2 fluorescence; bidirectional: low = inhibitor, high = activator; raw Tl+ flux slope (below DMSO = inhibition, above = activation) at 10 µM; actives 48% (n = 3,700);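 active = thallium flux slope beyond 3 SD from same-plate DMSO control mean in most replicates, usually higher, sometimes lower; inconclusive = repeat tests gave conflicting results; inactive = no significant difference from controls in most replicates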;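 also: slope of initial-normalized fluorescence between seconds 10 and 20 after thallium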
HEK293 Tl flux2 = native HEK Tl+ uptake effects, second counter-screen – HEK cells, counterscreen 2, counter-screen for KCC2 modulator project, confirmation; thallium flux slope at 10 µM; actives 33% (n = 3,700); AID 1718, 2009; HEK293 parental, thallium flux FluoZin-2 fluorescence slope; shares compounds with Cl transport mod;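 active = thallium flux slope above the same plate's solvent-control mean plus 3 SD in both duplicate wells; inconclusive = duplicate wells that disagreed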;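 also: run without ouabain in cells lacking the KCC2 cotransporter; slope of fluorescence scaled to its starting value between 10 and 20 s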
The depositor's hits bear a star; ? = inconclusive; nt = no result shown. The list is not random: actives were taken first. Their share in the collection is about 3.7%.

SMILES	MT stabilize HCS	ROMK primary	bCat nuc transl	Cl transport mod	Redox H2O2 prof	KCC2 sec1	KCC2 bumet counter	KCC2 sec2	HEK293 Tl flux	KCC2 ouabain	HEK293 Tl flux2
O=C(CCn1c(=O)[nH]c2ccsc2c1=O)N(CCc1ccccc1)Cc1ccccc1	1.9	-2.45	nt	nt	0.1	0.00932	0.00605	0.0301	0.00706	?	0.011
CCCCCCCCCCNC(=O)C(=O)Nc1ccccn1	2.8	-0.146	-1.4	nt	0.1	0.0111	0.00678	0.0332	0.00981*	0.0204	0.0133*
Cc1ccc(-n2c(=S)[nH]c3c(oc4ccccc43)c2=O)cc1C	5.7	nt	-1.9	5.69*	0.6	0.0171*	0.0398*	0.0297	0.0176*	0.0293*	0.0123*
CC(C)(C)NC(=O)NC(=O)CN1CCN(S(=O)(=O)c2ccc3c(c2)OCCO3)CC1	nt	nt	-0.3	0.803	nt	nt	nt	nt	nt	nt	nt
CC(=O)CCCCn1c(=O)c2c(ncn2C)n(C)c1=O	1.2	nt	-3.1	-0.601	2.1	nt	nt	nt	nt	nt	nt
CCn1cc(C2=NOC(C(=O)Nc3cc(C)nn3-c3ccccc3)C2)c(C)n1 (stereo not drawn)	3.8	-0.671	0.2	4.55*	-1.6	0.0109	?	0.0339	0.00815	0.022	0.0112
CSc1ccc(Cl)c(C(=O)OCC(=O)N(C)CCC#N)c1	3.7	0.725	0.0	0.142	-0.8	nt	nt	nt	nt	nt	nt
CC(C)(C)C(=O)NC(=S)NNC(=O)C(c1ccccc1)c1ccccc1	2.3	-1.96	0.4	5.82*	0.3	0.0108	0.0227*	0.041	?	0.0299*	0.0128
CCOc1ccc(C2=Nn3c(nnc3-c3ccccn3)SC2)cc1	6.4	0.204	0.6	-0.759	2.2	0.0103	0.0062	0.0336	0.00638	0.0217	0.0102
Cc1ccccc1-c1nnc(SCC(=O)Nc2cccc(C)c2C)o1	2.0	nt	-5.9	-4.75*	2.5	0.0169	0.00416	0.0277	0.00711	0.0143	0.0103
CSc1ccccc1NC(=S)Nc1ccccc1C(F)(F)F	1.5	-0.0619	-0.1	4.73*	0.3	0.00745	0.0115*	0.0328	0.0125*	?	0.0122
COCCNS(=O)(=O)c1ccc(-c2ccc(S(=O)(=O)NCCOC)cc2)cc1	4.8	nt	-4.4	-0.0174	-0.1	nt	nt	nt	nt	nt	nt
CCCn1nnc(NC(=O)c2ccc(F)cc2)n1	4.1	nt	-0.7	-4.12*	1.5	?	?	0.0299	0.00696	0.0242	0.0103
COc1ccc(CNC(=S)Nc2cc(C)ccc2C)cc1	2.0	-0.445	-0.5	-1.05	0.2	nt	nt	nt	nt	nt	nt
